The test system of series [1] is HEK293. Description: Cytotoxicity against human HEK293 cells expressing human NOD1 assessed as reduction in metabolic activity at 20 uM incubated for 18 hrs by MTS assay. The conditions noted are these: hek293, 18 h. It is filed as ADME, cell-based. A digest of the protocol:
(§1)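 HEK-Blue NOD1 or NOD2 cells seeded at 1 × 10^4 cells/well in triplicate. Treated 18 h with 20 µM compound or 0.1% DMSO vehicle. Metabolic activity read by MTS (CellTiter 96 AQueous One) and expressed relative to vehicle control. Mean ± SD of three biological replicates.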
A general note: Tetrazolium dyes change colour on reduction, which living cells bring about.

The test system of series [2] is HEK293. The series is described as follows: Cytotoxicity against human HEK293 cells expressing human NOD2 assessed as reduction in metabolic activity at 20 uM incubated for 18 hrs by MTS assay. It is filed as ADME, cell-based. The conditions noted are these: hek293, 18 h. A digest of the protocol:
as §1

Series [3] deals with T1, Nucleotide-binding oligomerization domain-containing protein 1 (Homo sapiens) (UniProt Q9Y239).
T1 sequence (whole entry): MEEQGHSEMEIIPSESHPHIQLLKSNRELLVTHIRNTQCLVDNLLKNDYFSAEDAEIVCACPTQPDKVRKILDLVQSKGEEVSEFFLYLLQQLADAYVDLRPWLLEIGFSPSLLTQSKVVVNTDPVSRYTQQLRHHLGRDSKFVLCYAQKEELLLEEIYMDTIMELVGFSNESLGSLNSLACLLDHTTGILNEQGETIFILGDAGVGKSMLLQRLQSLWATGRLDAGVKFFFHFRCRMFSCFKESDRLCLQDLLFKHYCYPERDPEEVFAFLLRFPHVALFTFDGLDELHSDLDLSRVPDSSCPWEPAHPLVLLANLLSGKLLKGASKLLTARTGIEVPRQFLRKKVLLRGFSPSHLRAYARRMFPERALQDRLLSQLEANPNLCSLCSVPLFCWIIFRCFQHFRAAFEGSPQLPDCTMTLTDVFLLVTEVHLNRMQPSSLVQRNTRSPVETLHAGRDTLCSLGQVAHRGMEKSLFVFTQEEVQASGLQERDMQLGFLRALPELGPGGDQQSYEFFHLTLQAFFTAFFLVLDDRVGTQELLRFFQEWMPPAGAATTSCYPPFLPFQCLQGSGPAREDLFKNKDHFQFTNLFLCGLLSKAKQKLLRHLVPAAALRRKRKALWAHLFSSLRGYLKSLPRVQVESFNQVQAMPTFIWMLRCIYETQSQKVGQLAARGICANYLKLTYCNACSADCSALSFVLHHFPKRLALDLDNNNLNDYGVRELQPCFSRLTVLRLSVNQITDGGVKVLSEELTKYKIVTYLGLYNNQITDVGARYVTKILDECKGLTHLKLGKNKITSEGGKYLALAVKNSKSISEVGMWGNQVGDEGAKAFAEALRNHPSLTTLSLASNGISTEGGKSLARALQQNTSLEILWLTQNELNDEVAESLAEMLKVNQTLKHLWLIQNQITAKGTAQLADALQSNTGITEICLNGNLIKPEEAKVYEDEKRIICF
The series is described as follows: Antagonist activity at human NOD1 expressed in HEK293 cells assessed as reduction in C12-iE-DAP-induced NF-kappaB activation at 10 uM preincubated for 1 hr followed by C12-iE-DAP stimulation and measured after 18 hrs by SEAP reporter gene based spectrophotometric analysis. Type of series: cell-based. The note with it: time 19.0 hrs. A digest of the protocol:
(§2)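 HEK-Blue NOD1 or NOD2 reporter cells (5 × 10^5 cells/mL, passages 7–12) pre-treated 1 h with 10 µM compound. Then 100 nM C12-iE-DAP (NOD1) or 2 µM MDP (NOD2) for 18 h at 37 °C, 5% CO2. Secreted SEAP read at 620 nm. DMSO ≤0.1% vehicle control. Duplicates, three biological replicates.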

Series [4] has as its target T2, Nucleotide-binding oligomerization domain-containing protein 2 (Homo sapiens, UniProt Q9HC29). Description: Antagonist activity at human NOD2 expressed in HEK293 cells assessed as reduction in MDP-induced NF-kappaB activation at 10 uM preincubated for 1 hr followed by MDP stimulation and measured after 18 hrs by SEAP reporter gene based spectrophotometric analysis. It is filed as cell-based. The conditions noted are these: time 19.0 hrs. In short, it runs like this:
as §2
In general terms: Reporter assays use an easily measured gene product as a stand-in for the process of interest.

The target in series [5] is T1, Nucleotide-binding oligomerization domain-containing protein 1 (Homo sapiens). The series is described as follows: Antagonist activity at NOD1 in human THP-1 cells assessed as reduction in C12-iE-DAP-induced IL-8 secretion at 20 uM preincubated for 1 hr followed by C12-iE-DAP stimulation and measured after 20 hrs by ELISA. It is filed as cell-based. The conditions noted are these: filed as antagonist, time 21.0 hrs. A digest of the protocol: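 THP-1 cells at 10^6 cells/mL in 24-well cultures, passages 3–12. Pre-treated 1 h with 20 µM compound, then 10 µM MDP (NOD2) or 10 µM C12-iE-DAP (NOD1) added, 20 h at 37 °C, 5% CO2. Triplicate wells, DMSO ≤0.2% as vehicle control. Supernatant IL-8 by sandwich ELISA, detection limit 15.6 pg/mL. Mean ± SD of duplicates from three independent experiments, Dunnett test.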
For orientation: An ELISA detects its analyte on a solid surface through an enzyme-linked reagent.

In a further series the test system is THP-1. Description: Antagonist activity at NOD1/TLR4 in human THP-1 cells assessed as reduction in C12-iE-DAP/LPS-induced TNF-alpha secretion at 20 uM preincubated for 1 hr followed by C12-iE-DAP/LPS stimulation and measured after 20 hrs by ELISA. It is filed as cell-based. The note with it: filed as antagonist, time 21.0 hrs. In short, it runs like this:
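Synergy setting in THP-1 cells: 1 h pre-treatment with 20 µM compound, then 10 µM MDP or C12-iE-DAP plus 1 ng/mL E. coli O127:B8 LPS for 20 h. Supernatant TNF-α by sandwich ELISA, detection limit 4 pg/mL. DMSO vehicle ≤0.2%. Duplicates from three independent experiments, mean ± SD, Dunnett test against agonist+LPS-treated cells.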

The target of series [6] is T3, Nucleotide-binding oligomerization domain-containing protein 1 (Homo sapiens, UniProt Q9Y239).
T3 sequence (Q9Y239 whole entry): T1 sequence (whole entry)
Description: Antagonist activity at human NOD1 expressed in HEK293 cells assessed as reduction in C12-iE-DAP-induced NF-kappaB activation preincubated for 1 hr followed by C12-iE-DAP stimulation and measured after 18 hrs by SEAP reporter gene based spectrophotometric analysis. It is filed as cell-based.

In series [7] the target is T2, Nucleotide-binding oligomerization domain-containing protein 2. The series is described as follows: Antagonist activity at human NOD2 expressed in HEK293 cells assessed as reduction in MDP-induced NF-kappaB activation preincubated for 1 hr followed by MDP stimulation and measured after 18 hrs by SEAP reporter gene based spectrophotometric analysis. Type of series: cell-based. A digest of the protocol:
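Dose–response in HEK-Blue NOD2 and NOD1 cells (5 × 10^5 cells/mL): 1 h pre-treatment with 0.3125–20 µM antagonist, then 2 µM MDP or 100 nM C12-iE-DAP respectively, 18 h incubation. SEAP absorbance read at 620 nm. IC50 fitted by non-linear regression. Duplicates, three biological replicates, DMSO ≤0.1%.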

Active and inactive are the calls of the source. The rule behind the calls is not given here. A value given as a limit tells only on which side of the number the result lay.

This is an account of results in ChEMBL document CHEMBL4765256, “Structural features and functional activities of benzimidazoles as NOD2 antagonists” (Eur J Med Chem, 2020).

T2 sequence (Q9HC29 whole entry, the tested form may be a part): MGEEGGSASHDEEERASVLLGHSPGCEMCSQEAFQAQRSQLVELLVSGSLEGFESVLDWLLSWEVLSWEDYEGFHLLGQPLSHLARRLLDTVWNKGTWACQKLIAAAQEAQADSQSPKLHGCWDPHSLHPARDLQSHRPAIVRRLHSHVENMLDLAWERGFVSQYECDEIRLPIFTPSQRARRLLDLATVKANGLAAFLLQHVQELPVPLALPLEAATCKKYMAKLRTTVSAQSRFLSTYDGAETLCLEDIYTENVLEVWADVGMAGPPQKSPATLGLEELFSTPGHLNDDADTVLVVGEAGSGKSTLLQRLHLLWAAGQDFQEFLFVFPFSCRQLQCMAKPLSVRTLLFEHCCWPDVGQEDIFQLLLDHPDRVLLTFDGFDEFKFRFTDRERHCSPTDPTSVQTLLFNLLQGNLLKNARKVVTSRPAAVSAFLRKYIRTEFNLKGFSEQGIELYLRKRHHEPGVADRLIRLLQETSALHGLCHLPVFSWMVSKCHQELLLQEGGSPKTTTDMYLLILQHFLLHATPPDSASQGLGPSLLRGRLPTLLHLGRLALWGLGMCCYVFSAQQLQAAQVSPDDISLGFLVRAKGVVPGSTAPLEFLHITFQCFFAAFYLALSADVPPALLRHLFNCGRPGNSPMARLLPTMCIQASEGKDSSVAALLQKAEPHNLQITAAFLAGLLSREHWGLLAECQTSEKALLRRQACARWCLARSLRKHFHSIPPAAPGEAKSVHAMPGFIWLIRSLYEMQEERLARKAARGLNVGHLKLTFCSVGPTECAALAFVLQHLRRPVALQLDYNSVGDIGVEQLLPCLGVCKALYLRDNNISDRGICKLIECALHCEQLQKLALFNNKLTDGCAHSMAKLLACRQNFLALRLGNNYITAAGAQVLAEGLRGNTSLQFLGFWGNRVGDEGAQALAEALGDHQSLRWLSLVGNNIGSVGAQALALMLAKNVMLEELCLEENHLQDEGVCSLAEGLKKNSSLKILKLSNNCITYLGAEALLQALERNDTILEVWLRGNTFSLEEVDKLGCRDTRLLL

Take `Cl.O=C(Cn1c(CCNC(=O)C2CCNCC2)nc2ccccc21)Nc1ccc2c(c1)CCC2`: the Activity result with HEK293 [1] and with HEK293 [2] was “Non-Toxic” throughout. The outcome in series [3] and in series [4] was inactive.

As for `Cc1ccc(S(=O)(=O)n2c(N)nc3ccccc32)cc1`, the Activity result with HEK293 [1] and in the series with HEK293 [2] was “Non-Toxic” each time. Besides, the outcome (in series [3] (filed as antagonist); in series [5]; with THP-1) was Active.

For `O=C(CCc1nc2ccccc2n1CC(=O)Nc1ccc2c(c1)CCC2)Nc1ccccc1`, the Activity entry with HEK293 [1] and in the series on HEK293 [2] was “Non-Toxic” in each case. Besides, the result in series [3] (filed as antagonist) and in series [4] (filed as antagonist) was Active. In addition, the IC50 (in general, the midpoint of a concentration-inhibition curve) stood at 12.4 µM in series [6] and 8.8 µM in series [7] (read-out: IC50).

Consider `O=C(Cn1c(CCCNS(=O)(=O)c2ccccc2)nc2ccccc21)Nc1ccc2c(c1)CCC2`, for which the Activity result in the series with HEK293 [1] and with HEK293 [2] was “Non-Toxic” each time. For the same compound, the 50% inhibitory concentration (IC50) in series [6] is 9.25 µM; in series [7] (read-out: IC50), 5.12 µM.

For the compound `O=C(Cn1c(CCNC(=O)c2cccnc2)nc2ccccc21)Nc1ccc2c(c1)CCC2`, the Activity entry with HEK293 [1] and in the series with HEK293 [2] was “Non-Toxic” each time. Further, the outcome in series [3] and in series [4] was inactive. Also, the IC50 entry in series [7] (hek293) is given as “Not Active”.

On to `O=C(Cn1c(CCNCc2ccccc2)nc2ccccc21)Nc1ccc2c(c1)CCC2`, for which the Activity entry in the series with HEK293 [1] and with HEK293 [2] was “Toxic” throughout. In addition, the result in series [3] (filed as antagonist) and in series [4] (filed as antagonist) was Active. The results for the half-inhibitory concentration (IC50) in series [6] and in series [7] (read-out: IC50) were 30.7 µM and 4.76 µM, respectively.

Take `O=C(Cc1ccncc1)NCCc1nc2ccccc2n1CC(=O)Nc1ccc2c(c1)CCC2`: the Activity result in the series on HEK293 [1] and in the series with HEK293 [2] was “Non-Toxic” each time. Besides, the outcome in series [3] and in series [4] was inactive. Besides, the IC50 in series [6] stood at 42.3 µM; in series [7] (read-out: IC50) it was 25.9 µM.

With `O=C(Cn1c(CCNC(=O)c2ccncc2)nc2ccccc21)Nc1ccc2c(c1)CCC2`, the Activity result with HEK293 [1] and with HEK293 [2] was “Non-Toxic” each time. Further, the outcome in series [3] and in series [4] was inactive.

Consider `CC(C)(C)OC(=O)N1CCC(C(=O)NCCc2nc3ccccc3n2CC(=O)Nc2ccc3c(c2)CCC3)CC1`, for which the Activity result with HEK293 [1] and with HEK293 [2] was “Non-Toxic” throughout. For the same compound, the result in series [3] (filed as antagonist) and in series [4] (filed as antagonist) was Active. The half-inhibitory concentration (IC50) in series [6] came out at 13.3 µM; in series [7] (read-out: IC50) it was 10.6 µM.

As for `O=C(Cn1c(CCNS(=O)(=O)c2cccnc2)nc2ccccc21)Nc1ccc2c(c1)CCC2`, the Activity result with HEK293 [1] and in the series with HEK293 [2] was “Non-Toxic” each time. In addition, the result in series [3] (filed as antagonist) and in series [4] (filed as antagonist) was Active. The half-maximal inhibitory concentration (IC50) in series [6] turned out to be 32 µM; in series [7] (read-out: IC50), 16.4 µM.

For the compound `CN(CCCc1nc2ccccc2n1CC(=O)Nc1ccc2c(c1)CCC2)S(=O)(=O)c1ccccc1`, the Activity result in the series with HEK293 [1] and in the series on HEK293 [2] was “Non-Toxic” in each case. In addition, the figures for the IC50 in series [6] and in series [7] (read-out: IC50) were 1.66 µM and 5.08 µM, respectively.

For the compound `O=C(Cn1c(CNC(=O)c2ccccc2)nc2ccccc21)Nc1ccc2c(c1)CCC2`, the Activity result with HEK293 [1] and with HEK293 [2] was “Non-Toxic” in each case. For the same compound, the outcome in series [3] and in series [4] was inactive.

In the case of `CN(C)c1cccc2c(S(=O)(=O)N(C)CCc3nc4ccccc4n3CC(=O)Nc3ccc4c(c3)CCC4)cccc12`, the Activity result with HEK293 [1] and in the series with HEK293 [2] was “Non-Toxic” each time. The IC50 in series [6] is 3.08 µM; in series [7] (read-out: IC50) it was above 20 µM.

For the compound `O=C(Cn1c(CCNCc2ccncc2)nc2ccccc21)Nc1ccc2c(c1)CCC2`, the Activity entry in the series with HEK293 [1] and with HEK293 [2] was “Non-Toxic” in each case. Besides, the result in series [3] and in series [4] was inactive. Further, the half-maximal inhibitory concentration (IC50) in series [6] was 27.8 µM; in series [7] (read-out: IC50) it was 22.9 µM.

Turning to `CN(CCc1nc2ccccc2n1CC(=O)Nc1ccc2c(c1)CCC2)S(=O)(=O)c1ccccc1`, the Activity entry in the series on HEK293 [1] and in the series on HEK293 [2] was “Non-Toxic” each time. In addition, the half-inhibitory concentration (IC50) in series [6] stood at 2.56 µM; in series [7] (read-out: IC50), 0.63 µM.
